Compound activity: PubChem, several laboratories
Beta cell apopt – blocks beta cell apoptosis | 0.8% of 300,000 active | AID 435005 | protection from apoptosis, % (concentration not given with the values) | INS-1E cytokine-induced death, ATP luminescence, 48 h; percent of positive-control rescue, neutral wells zero;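 active means Every replicate reaches about 75%, or at least half do and their mean reaches it too, limit read from the data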;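 further: 0% = cytokine-treated negative control wells and 100% = positive control rescue; higher means more ATP so stronger rescue from cytokine killing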
T cruzi repl – blocks replication of Trypanosoma cruzi. AID 1885. T. cruzi beta-gal in NIH3T3, luminescence, 90 h. 1.4% of 300,000 active. inhibition, % (concentration not given with the values);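 active means mean inhibition across valid replicates above about 55%, limit read from the data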;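 further: signal also drops with host cell toxicity which is not excluded here; 0% = plate median of DMSO wells and 100% = zero luminescence signal; higher percent means less beta-gal luminescence so fewer parasites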
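System – NIH/3T3 host cells with β-galactosidase reporter T. cruzi · Doses – single 50 nL compound addition per well in DMSO · Reagent – 5000 T. cruzi trypomastigotes/well · Medium – Low-serum DMEM with 2% FBS · Timing – ≥90 h infection period, 3 h prior cell attachment · Evaluation – parasite load inhibition, % · Technique – GalScreen luminescence, 60 min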
L major viab – reduces viability of Leishmania major promastigotes. resazurin fluorescence viability. inhibition, % at 10 µM. 9% of 200,000 active; in the data active means inhibition above about 50%;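 further: promastigotes grown with compound for 44 hours at 28 °C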
SKKanGAS inh – SKKanGAS growth inhibition; 1.3% of 300,000 active; inhibition, % at 7.5 µM; S. pyogenes SKKanGAS, kanamycin growth, BacTiter-Glo, 6 h; AID 1662;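 active means mean replicate score, as percent of positive control median, at least 50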;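 further: strain carries kanamycin resistance gene driven by streptokinase promoter and grows in 40 µg/ml kanamycin; loss of luminescence reflects streptokinase promoter inhibition or plain growth inhibition; 0% = median of DMSO wells and 100% = positive control at its reference dose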
CSC inhib – cancer stem cell inhibition; inhibition, % at 7.5 µM; cancer stem cell-like cells viability, luminescence; 1.1% of 300,000 active; AID 2717; in the data active means inhibition above about 75%; tested in HMLE shEcad cells
Mdm2 MdmX PPI – human Mdm2/MdmX binding inhibition; AID 485346; inhibition, % at 8 µM; 3% of 330,000 active; O15151+Q00987; SaOS-2 split-luciferase Mdm2/MdmX complementation, luminescence;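 active means inhibition of at least 50% at 8 µM in the primary screen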
Target sequence (O15151 whole entry, looked up): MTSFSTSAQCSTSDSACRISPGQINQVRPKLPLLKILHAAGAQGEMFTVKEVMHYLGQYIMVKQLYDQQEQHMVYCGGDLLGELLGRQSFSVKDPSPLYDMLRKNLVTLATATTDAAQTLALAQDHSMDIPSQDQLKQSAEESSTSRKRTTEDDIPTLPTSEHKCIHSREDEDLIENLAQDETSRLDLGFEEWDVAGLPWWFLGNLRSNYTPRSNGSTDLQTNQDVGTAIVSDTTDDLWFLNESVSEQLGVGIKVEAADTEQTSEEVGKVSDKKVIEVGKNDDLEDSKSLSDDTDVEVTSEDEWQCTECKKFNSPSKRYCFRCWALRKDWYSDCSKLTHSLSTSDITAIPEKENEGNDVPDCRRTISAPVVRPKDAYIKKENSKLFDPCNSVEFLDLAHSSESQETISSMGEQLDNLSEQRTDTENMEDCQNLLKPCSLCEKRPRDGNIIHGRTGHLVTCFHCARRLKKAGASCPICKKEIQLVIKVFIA
Target sequence (Q00987 whole entry, looked up): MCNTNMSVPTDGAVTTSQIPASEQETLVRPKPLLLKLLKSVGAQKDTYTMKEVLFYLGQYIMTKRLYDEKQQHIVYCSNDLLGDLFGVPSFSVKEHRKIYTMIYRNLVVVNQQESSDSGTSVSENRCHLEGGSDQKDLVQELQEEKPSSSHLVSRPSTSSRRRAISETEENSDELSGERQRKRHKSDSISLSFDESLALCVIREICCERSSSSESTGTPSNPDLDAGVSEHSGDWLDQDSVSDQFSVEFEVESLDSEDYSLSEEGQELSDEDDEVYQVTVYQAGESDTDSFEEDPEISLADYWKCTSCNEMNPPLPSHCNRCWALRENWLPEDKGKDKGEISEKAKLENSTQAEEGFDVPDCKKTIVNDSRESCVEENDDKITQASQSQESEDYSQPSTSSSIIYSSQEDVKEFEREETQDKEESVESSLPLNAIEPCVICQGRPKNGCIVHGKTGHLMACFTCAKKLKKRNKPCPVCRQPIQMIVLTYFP
Active calls of the source: *; nt = no result given. In the library only some 9.4% were active in any assay of this set; here they are far more common.

SMILES | Beta cell apopt | T cruzi repl | L major viab | SKKanGAS inh | CSC inhib | Mdm2 MdmX PPI
O=[N+]([O-])c1ccc(S(=O)(=O)N2CCN(c3ccnc4cc(Cl)ccc34)CC2)cc1 | 2 | 60* | nt | 2 | 2 | 26
Cc1ccsc1C(=O)C1CCCN(Cc2cccn2-c2ccc(Cl)cn2)C1 (stereo not given) | 14 | 27 | 94* | 1 | -7 | 42
CCOC(=O)C[N+](C)(C)CCOC1CC2CCC1(C)C2(C)C (stereo not given) | 6 | 18 | -6 | 4 | -2 | 22
CCn1nc2cc(C(=O)NCC34CC5CC(CC(C5)C3)C4)ccc2c1OC | -8 | -1 | 51* | -4 | -5 | 9
CCN1CCCC1CN(Cc1cc2ccc(C)cc2[nH]c1=O)C(=S)Nc1ccc(OC)cc1 (stereo not given) | -10 | 15 | -8 | -8 | -12 | -8
COc1cc(C)nc(NC(=O)NC(=O)c2ccc(C(F)(F)F)cc2)n1 | 0 | -11 | nt | -5 | 2 | -1
COc1ccc(CN2CCN(C3CCSCC3)CC2CCO)c(C)c1C (stereo not given) | 3 | 13 | 88* | -6 | nt | 8
Cc1ccc(CNC(=O)CSCc2ccc(F)cc2)cc1 | 0 | 4 | 4 | 2 | 0 | -2
COc1ccc(CC(=O)Nc2ccc3c(C)cc(=O)oc3c2)cc1OC | -3 | -2 | 64* | 1 | 2 | 26
COc1ccc(-c2nc(CN3CCN(C(=O)c4ccco4)CC3)c(C)o2)c(F)c1 | nt | 0 | nt | 15 | -1 | 15
COc1ccc(-n2c(SCc3ccc([N+](=O)[O-])cc3)nnc2-c2ccc(C)cc2)cc1 | 9 | 70* | 16 | -2 | 14 | -3
COc1ccc(-c2sc3ccccc3c2/C=C/c2ccncc2)cc1 | -8 | nt | nt | nt | 102* | 4
S=C(NCCCc1ccccc1)Nc1ccccc1Cl | 1 | 10 | 17 | -12 | 1 | 17
O=C(CN1C(=O)c2ccccc2S1(=O)=O)c1ccc(Cl)cc1Cl | -1 | -4 | nt | 5 | -3 | 24
Cc1c(C(=O)N2CCC(Cc3ccccc3)CC2)sc2ncnc(N3CCC(C)CC3)c12 | -3 | 72* | 7 | 56* | 60 | 19
COc1ccc(C(=O)NC(Nc2ccccc2)C(Cl)(Cl)Cl)cc1 (stereo not given) | 5 | 2 | 99* | 0 | nt | 24
O=C(COc1ccc(Cl)cc1Cl)NCCCN1CCOCC1 | -4 | 11 | 94* | -14 | -11 | -3
O=C(NC(NCc1cccnc1)C(Cl)(Cl)Cl)c1cccc2ccccc12 (stereo not given) | 5 | 48 | 84* | 4 | -9 | 0
CCOC(=O)Nc1ccc2c(c1)N(C(=O)CCN1CCN(C)CC1)c1ccccc1S2 | nt | 34 | 6 | 9 | -5 | 16
Cc1ccccc1C(=O)NC(=S)Nc1ccc(Oc2ccc(Cl)cc2)cc1 | 1 | 20 | -6 | 19 | 65 | 26
Cc1ccc(C(=O)Nc2nnc(S(=O)(=O)N3CCN(c4ccc(F)cc4)CC3)s2)cc1 | 11 | -3 | nt | 54* | -7 | 28
CN1CCN(C(=O)CN(C)S(=O)(=O)c2ccc(F)cc2)CC1 | 6 | 6 | nt | 1 | -1 | 16
CC(=O)Nc1ccc(S(=O)(=O)n2cnc3cc(C)c(C)cc32)cc1 | -3 | 0 | 67* | 3 | -13 | 2
COc1ccccc1NC(=S)NC1CCCCC1 | -4 | 1 | 44 | 4 | -15 | -20
Cc1cc(Cl)ccc1OCC(=O)NCCCN1CCOCC1 | -9 | -1 | 92* | 3 | -7 | 5
SMILES | Beta cell apopt | T cruzi repl | L major viab | SKKanGAS inh | CSC inhib | Mdm2 MdmX PPI
CSc1cc(-c2ccco2)oc1C(=O)c1ccco1 | -1 | 10 | nt | 0 | 23 | 1
O=C(N/N=C/c1ccncc1)c1cccc(NC(=O)c2ccccc2Cl)c1 | 2 | 2 | 62* | 9 | 3 | 12
CC12CCC(=O)N1C(C(=O)Nc1ccc(F)c(Cl)c1)CS2 (stereo not given) | -5 | -3 | nt | 0 | -5 | 17
CCOc1ccccc1NC(=O)CN1C(=O)NC(Cc2c[nH]c3ccccc23)C1=O (stereo not given) | -5 | nt | nt | nt | 6 | 6
O=C(Cn1cnc2cc([N+](=O)[O-])ccc2c1=O)Nc1ccc2c(c1)OCO2 | -4 | 55* | 9 | -13 | -7 | -30
CC(C)C(c1nnnn1Cc1cccs1)N1CCN(c2ccccc2)CC1 (stereo not given) | nt | 9 | 1 | -4 | 5 | 6
CC(=O)c1ccc(OCc2cc([N+](=O)[O-])cc3c2OCOC3)cc1 | 1 | 21 | 75* | 8 | 17 | 6
CC(C)CCn1c(=O)c2ccccc2n2c(CN3CCCC3)nnc12 | -11 | 2 | 4 | 3 | -14 | 22
COc1ccc(N(CC(=O)Nc2ccc3c(c2)OCO3)S(=O)(=O)c2ccc(C)cc2)cc1OC | -4 | 0 | 63* | 1 | -3 | -5
CC1=NN(C(=S)Nc2ccccc2)C(C)(C)C1 | -4 | -17 | -6 | -19 | -9 | 23
Cc1oc(=O)cc(OCc2ccccc2)c1C | nt | nt | nt | nt | nt | -9
Nc1ccc(C(=O)OCC(=O)Nc2ccc3c(c2)OCO3)cc1[N+](=O)[O-] | -3 | -17 | 69* | -11 | nt | -14
O=C(N/C(=C/c1cccc([N+](=O)[O-])c1)C(=O)N1CCCCCC1)c1ccco1 | -5 | -15 | nt | -1 | 6 | 5
CCC(C)NCCOc1cc(C)cc(C)c1C (stereo not given) | -2 | 4 | 22 | 0 | 7 | -1
CC(Oc1ccc(Br)cc1)C(=O)NNC(=O)CCN1CCN(c2ccccc2)CC1 (stereo not given) | -6 | -16 | nt | -4 | -8 | 17
Cc1c(NC(=O)C(C)N2C(=O)NC3(CCC(C)CC3)C2=O)c(=O)n(-c2ccccc2)n1C (stereo not given) | -3 | -5 | 1 | 9 | 8 | -33
CCn1c2ccc(C)cc2c2n[nH]c(=S)nc21 | -2 | -5 | nt | 2 | -19 | 35
CSc1cccc(NC(=O)NNC(=O)C2CCN(S(=O)(=O)N(C)C)CC2)c1 | -6 | -18 | nt | -2 | -7 | -2
C=CCc1ccc(OCCCCNC(C)CC)c(OC)c1 (stereo not given) | -4 | 3 | 90* | 1 | 18 | 19
Oc1ccc(C(=S)N2CCCCCC2)cc1 | nt | -2 | -3 | -19 | -19 | -3
COc1ccc(-c2nn(-c3ccccc3)cc2/C=N/Nc2cccc(C(=O)O)c2)cc1 | nt | nt | -3 | nt | nt | nt
N#Cc1nc(Cc2cccc3ccccc23)oc1NCCCn1ccnc1 | 5 | 23 | 59* | -5 | 4 | -2
